Reference: paper PMC6492960 (Oncoimmunology, 2019)

Tests used:
[1] = tested on: splenocytes of immunised HLA-DR4 transgenic mice; assay: Epitope mapping, HLA-DR4 transgenic mice; format: cell-based, mouse; details: Supplementary Figure 3
[2] = tested on: TCR α and β chain CDR3 of CD4+ CFSE^high and CFSE^low cells; assay: TCR α and β CDR3 repertoire diversity of sorted CD4+ CFSE high/low cells; set-up: species or system human; details: for Diversity Index (D50) TRA / Diversity Index (D50) TRB: day 10, non-normalised
Method in brief: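 CD25-depleted human PBMCs were labelled with 5µM CFSE for 5 min at room temperature and cultured at 1.5-2x10^6/ml with 10μg/ml citrullinated peptide or vehicle. On day 10 they were stained for CD4/CD8 and sorted into CD4+ CFSEhigh and CFSElow populations. RNA then went through RT-PCR, ARM-PCR with human TCR α/β primers, and NGS bulk sequencing. D50 is the percentage of clones accounting for the cumulative 50% of CDR3 counts.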

[3] = tested on: splenocytes of immunised HLA-DP4 transgenic mice (IFNγ); format: cell-based, mouse; details: anti-CD4 20 µg/ml, 15 min prior to peptide
Method in brief: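 HLA-A2.1/HLA-DP4/hCD4 transgenic mice (8–12 weeks) immunised s.c. at tail base on days 0, 7 and 14 with 25 µg peptide in PBS emulsified with CpG ODN 1826 and MPLA (5 µg each). Spleens taken day 20. Splenocytes (5 × 10^5/well) given anti-CD4 GK1.5 before 10µg/ml peptide; quadruplicate wells, 40 h, 37°C, 5% CO2. LPS positive control. Spots counted automatically.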

[4] = tested on: HLA-DP4; details: cited from earlier work
[5] = biological target: HLA-DP4 (HLA-DPA*0103 α chain / HLA-DPB*0401 β chain) (human); assay: ELISA
[6] = donor BD0011, CD4+ CFSE^High (non-proliferating)
[7] = donor BD0011, CD4+ CFSE^Low (proliferating)
[8] = donor BD0008, CD4+ CFSE^High (non-proliferating)
[9] = donor BD0008, CD4+ CFSE^Low (proliferating)

For “FSSLNL-cit-ETNLDSL [Vimentin 418-431 cit]”, which “shorter epitope mapping in HLA-DR4 transgenic mice” value (shortened to “shorter epitope mapping”) [1] is on record?
The value was “consistent with findings in the HLA-DR4 transgenic mice mapping shorter peptide sequences”.

For “LPNFSSLNL-cit-ETNLDSLPL [Vimentin 415-433 cit]”, which “Diversity Index (D50) TRA” value [2, 6] is on record?
The value was 9.9.

What about the “Diversity Index (D50) TRB” value [2, 6] of the same substance?
The value was 5.9.

And the “Diversity Index (D50) TRA” value [2, 7]?
Its value is 0.7.

And the “Diversity Index (D50) TRB” value [2, 7]?
Its value is 0.5.

What about the “TCR clonality of responding CD4 T cells” value ([2]; donor BD0011, compared with non-proliferating CD4 population) of the same substance?
The value was “a bias of TCR Vβ and Vα sequences among CD4+ proliferating cells (CFSE^low)”.

And the “IFNγ ELISpot response in presence of CD4 blocking antibody” value (shortened to “IFNγ ELISpot response in presence”) [3]?
The value was “Responses were lost”.

With LQYM-cit-ADQAAGGLR [collagen II] as the substance, how does the “binding to HLA-DP4 (literature)” value [4] read?
Its value is “not to bind to HLA-DP4”.

For NQDFTN-cit-INKLKNS [fibrinogen], which “binding to HLA-DP4 (literature)” value [4] is on record?
The value was “not to bind to HLA-DP4”.

Which “shorter epitope mapping” value [1] does the source give for “VIGMDVAASEFF-cit-SG [Enolase 241-255 cit]” here?
The value was “consistent with findings in the HLA-DR4 transgenic mice mapping shorter peptide sequences”.

With “VIGMDVAASEFF-cit-SGKYDLD [Enolase 241-260 cit]” as the substance, how does the “IFNγ ELISpot response in presence” value [3] read?
Its value is “Responses were lost”.

For “cit-SYVTTST-cit-TYSLGS [Vimentin 28-42 cit]”, which “shorter epitope mapping” value [1] is on record?
Its value is “consistent with findings in the HLA-DR4 transgenic mice mapping shorter peptide sequences”.

Which “Diversity Index (D50) TRA” value [2, 8] does the source give for “cit-SYVTTST-cit-TYSLGSAL-cit-PSTS [Vimentin 28-49 cit]” here?
Its value is 12.8.

And the “Diversity Index (D50) TRB” value [2, 8]?
The value was 17.

What about the “Diversity Index (D50) TRA” value [2, 9] of the same substance?
The value was 0.4.

And the “Diversity Index (D50) TRB” value [2, 9]?
Its value is 0.2.

What about the “TCR clonality of responding CD4 T cells” value ([2]; donor BD0008, compared with non-proliferating CD4 population) of the same substance?
Its value is “a bias of TCR Vβ and Vα sequences among CD4+ proliferating cells (CFSE^low)”.

What about the “IFNγ ELISpot response in presence” value [3] of the same substance?
Its value is “Responses were lost”.

For “non-biotinylated Hepatitis B surface antigen aa 181–193 peptide”, which percent inhibition of the binding of the biotinylated Hepatitis B peptide [5] is on record?
Its percent inhibition of the binding of the biotinylated Hepatitis B peptide is 50%.
